From ChEMBL document CHEMBL1134346, “Labeling and evaluation of N-[11C]methylated quinoline-2-carboxamides as potential radioligands for visualization of peripheral benzodiazepine receptors” (J Med Chem, 2001)

Organism: Rattus norvegicus
Assay: Tissue (cortex) distribution in Albino male CD rats after 30 minutes expressed as percent of injected dose per gram of organ.
Format: ADME, organism-based
Settings: in vivo, 0.5 h
In short: (§1)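 Radioligand given in saline into tail vein of male albino CD rats (225-250 g); 100-200 µCi per animal, 1-2 Ci/µmol at injection depending on radioligand. Three rats per time point were decapitated under light ether anaesthesia. Blood, plasma, brain regions and washed organs were weighed and gamma-counted. Uptake is %I.D./g tissue, mean ± SD.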

Row | SMILES | I.D./g
1 | CCC(C)N(C)C(=O)c1nc2ccccc2c(-c2ccccc2F)c1C (stereo not given) | 0.1%

Organism: Rattus norvegicus
Assay: Tissue (cortex) distribution in Albino male CD rats after 5 minutes expressed as percent of injected dose per gram of organ.
Format: ADME, organism-based
Settings: in vivo
In short: as §1

Row | SMILES | I.D./g
2 | CCC(C)N(C)C(=O)c1nc2ccccc2c(-c2ccccc2F)c1C (stereo not given) | 0.1%

Organism: Rattus norvegicus
Assay: Tissue (cortex) distribution in Albino male CD rats after 90 minutes expressed as percent of injected dose per gram of organ.
Format: ADME, organism-based
Settings: in vivo, 1.5 h
In short: as §1

Row | SMILES | I.D./g
3 | CCC(C)N(C)C(=O)c1nc2ccccc2c(-c2ccccc2F)c1C (stereo not given) | 0.06%

The compounds below were run against Translocator protein (Rattus norvegicus) (UniProt P16257) (assay: Tissue (heart) concentration of radioactivity at 30 min post-injection into Albino male CD rats after pretreatment with cold PK 11195.). Settings: not given.
Chain of Translocator protein (Rattus norvegicus) (P16257 whole entry, looked up): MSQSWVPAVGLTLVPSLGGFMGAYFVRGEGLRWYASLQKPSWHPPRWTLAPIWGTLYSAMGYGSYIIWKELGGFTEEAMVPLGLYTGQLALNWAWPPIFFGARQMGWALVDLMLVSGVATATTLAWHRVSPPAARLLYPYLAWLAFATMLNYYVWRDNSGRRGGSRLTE
Format: functional
In short: (§2)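 Separate groups of five rats received tail-vein PK 11195 (1.4-1.6 mg; 5 mg/kg) in 30 µL DMSO:EtOH 1:1, or vehicle alone, immediately before iv radioligand (90-170 µCi in saline, 0.9-1 Ci/µmol). Rats were decapitated at 30 min and tissues gamma-counted; values are %I.D./g.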

Row | SMILES | I.D./g
4 | CCC(C)N(C)C(=O)c1nc2ccccc2c(-c2ccccc2F)c1C (stereo not given) | < 0.11%

Organism: Rattus norvegicus
Assay: Tissue (muscle) distribution in Albino male CD rats after 90 minutes expressed as percent of injected dose per gram of organ.
Format: ADME, organism-based
Settings: in vivo, 1.5 h
In short: (§3)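 Male albino CD rats (225-250 g) received the 11C-labelled radioligand in saline by tail-vein injection. Three rats per time point were decapitated under light ether anaesthesia at 5, 15, 30, 60 or 90 min. Blood was collected heparinized and plasma separated by centrifugation. The pituitary was dissected from the brain. Lung, liver (three-lobe pieces) and right deltoid muscle were sampled, washed in cold saline, gamma-counted and weighed. Results are %I.D./g.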

Row | SMILES | I.D./g
5 | CCC(C)N(C)C(=O)c1nc2ccccc2c(-c2ccccc2F)c1C (stereo not given) | 0.08%

These compounds were tested against Translocator protein (Rattus norvegicus) (UniProt P16257) (assay: Tissue (pituitary) concentration of radioactivity at 30 min post-injection into Albino male CD rats after pretreatment with cold PK 11195.). Settings: Pituitary gland.
Format: functional, tissue-based
In short: (§4)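 Blocking study in male albino CD rats, five per group. Immediately before the 11C radioligand (in saline, i.v. tail vein), rats received 30 µL tail-vein PK 11195 (5 mg/kg; 1.4-1.6 mg) in DMSO:EtOH 1:1, or vehicle. Rats were decapitated at 30 min. Tissues were dissected, washed, gamma-counted and weighed as in the biodistribution study. Results are %I.D./g.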

Row | SMILES | I.D./g
6 | CCC(C)N(C)C(=O)c1nc2ccccc2c(-c2ccccc2F)c1C (stereo not given) | > 0.06%

Organism: Rattus norvegicus
Assay: Tissue (pituitary) distribution in Albino male CD rats after 90 minutes expressed as percent of injected dose per gram of organ.
Format: ADME, organism-based, Pituitary gland
Settings: in vivo, 1.5 h
In short: as §3

Row | SMILES | I.D./g
7 | CCC(C)N(C)C(=O)c1nc2ccccc2c(-c2ccccc2F)c1C (stereo not given) | 0.15%

Organism: Rattus norvegicus
Assay: Tissue (plasma) distribution in Albino male CD rats after 60 minutes expressed as percent of injected dose per gram of organ.
Format: ADME, organism-based
Settings: in vivo, 1 h
In short: as §3

Row | SMILES | I.D./g
8 | CCC(C)N(C)C(=O)c1nc2ccccc2c(-c2ccccc2F)c1C (stereo not given) | 0.06%

The compounds below were run against Translocator protein (Rattus norvegicus) (UniProt P16257) (assay: Tissue (spleen) concentration of radioactivity at 30 min post-injection into Albino male CD rats after pretreatment with cold PK 11195.). Settings: not given.
Format: functional, tissue-based
In short: as §4

Row | SMILES | I.D./g
9 | CCC(C)N(C)C(=O)c1nc2ccccc2c(-c2ccccc2F)c1C (stereo not given) | < 0.09%

Organism: Rattus norvegicus
Assay: Tissue (heart) distribution in Albino male CD rats after 30 minutes expressed as percent of injected dose per gram of organ.
Format: ADME, organism-based
Settings: in vivo, 0.5 h
In short: as §1

Row | SMILES | I.D./g
10 | CCC(C)N(C)C(=O)c1nc2ccccc2c(-c2ccccc2F)c1C (stereo not given) | 0.73%

Organism: Rattus norvegicus
Assay: Tissue (heart) distribution in Albino male CD rats after 5 minutes expressed as percent of injected dose per gram of organ.
Format: ADME, organism-based
Settings: in vivo
In short: as §1

Row | SMILES | I.D./g
11 | CCC(C)N(C)C(=O)c1nc2ccccc2c(-c2ccccc2F)c1C (stereo not given) | 0.68%

Organism: Rattus norvegicus
Assay: Tissue (heart) distribution in Albino male CD rats after 60 minutes expressed as percent of injected dose per gram of organ.
Format: ADME, organism-based
Settings: in vivo, 1 h
In short: as §1

Row | SMILES | I.D./g
12 | CCC(C)N(C)C(=O)c1nc2ccccc2c(-c2ccccc2F)c1C (stereo not given) | 0.6%

Organism: Rattus norvegicus
Assay: Tissue (heart) distribution in Albino male CD rats after 90 minutes expressed as percent of injected dose per gram of organ.
Format: ADME, organism-based
Settings: in vivo, 1.5 h
In short: as §1

Row | SMILES | I.D./g
13 | CCC(C)N(C)C(=O)c1nc2ccccc2c(-c2ccccc2F)c1C (stereo not given) | 0.58%

Organism: Rattus norvegicus
Assay: Tissue (intestine) distribution in Albino male CD rats after 60 minutes expressed as percent of injected dose per gram of organ.
Format: ADME, organism-based
Settings: in vivo, 1 h
In short: as §1

Row | SMILES | I.D./g
14 | CCC(C)N(C)C(=O)c1nc2ccccc2c(-c2ccccc2F)c1C (stereo not given) | 0.25%

Organism: Rattus norvegicus
Assay: Tissue (intestine) distribution in Albino male CD rats after 90 minutes expressed as percent of injected dose per gram of organ.
Format: ADME, organism-based
Settings: in vivo, 1.5 h
In short: as §1

Row | SMILES | I.D./g
15 | CCC(C)N(C)C(=O)c1nc2ccccc2c(-c2ccccc2F)c1C (stereo not given) | 0.24%

Organism: Rattus norvegicus
Assay: Tissue (kidney) distribution in Albino male CD rats after 15 minutes expressed as percent of injected dose per gram of organ.
Format: ADME, organism-based
Settings: in vivo, 0.25 h
In short: as §1

Row | SMILES | I.D./g
16 | CCC(C)N(C)C(=O)c1nc2ccccc2c(-c2ccccc2F)c1C (stereo not given) | 0.73%

Organism: Rattus norvegicus
Assay: Tissue (cerebellum) distribution in Albino male CD rats after 30 minutes expressed as percent of injected dose per gram of organ.
Format: ADME, organism-based
Settings: in vivo, 0.5 h
In short: as §1

Row | SMILES | I.D./g
17 | CCC(C)N(C)C(=O)c1nc2ccccc2c(-c2ccccc2F)c1C (stereo not given) | 0.09%

Organism: Rattus norvegicus
Assay: Tissue (cerebellum) distribution in Albino male CD rats after 60 minutes expressed as percent of injected dose per gram of organ.
Format: ADME, organism-based
Settings: in vivo, 1 h
In short: as §1

Row | SMILES | I.D./g
18 | CCC(C)N(C)C(=O)c1nc2ccccc2c(-c2ccccc2F)c1C (stereo not given) | 0.07%

What follows are compounds tested against Translocator protein (Rattus norvegicus) (UniProt P16257) (assay: Tissue (cortex) concentration of radioactivity at 30 min post-injection into Albino male CD rats after pretreatment with cold PK 11195.). Settings: not given.
Format: functional
In short: as §2

Row | SMILES | I.D./g
19 | CCC(C)N(C)C(=O)c1nc2ccccc2c(-c2ccccc2F)c1C (stereo not given) | < 0.02%

Organism: Rattus norvegicus
Assay: Tissue (lung) distribution in Albino male CD rats after 15 minutes expressed as percent of injected dose per gram of organ.
Format: ADME, organism-based
Settings: in vivo, 0.25 h
In short: as §3

Row | SMILES | I.D./g
20 | CCC(C)N(C)C(=O)c1nc2ccccc2c(-c2ccccc2F)c1C (stereo not given) | 2.25%
